Records with an inconclusive call do not appear.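 How the source made its calls, unless noted: active means cell viability at or below a set limit in both duplicate runs, the limit being the all-compound median minus 4 SD (cut at about 23% in these data, passing the limit was not always enough); inconclusive means no clear call, values can overlap the other calls; inactive means the rest.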
What was measured:
[1] = S. cerevisiae growth inhibition in permissive medium (OD615), pilot counter-assay for S. cerevisiae lifespan shortening project, permissive growth control (AID 705;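 active means growth inhibition above 25% in both replicates, a cutoff set 3 SD above the mean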); settings: OD615, 24 h, at 10 µM, active compounds read high
In short: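 System: Engineered DeaD yeast | Buffer or medium: SC raffinose/galactose permissive medium | Incubation: Cells pre-grown 4 h, then 24 h compound exposure, 30 °C humidified | Measured by: Absorbance (optical density) at 615 nm | Read-out: Reduction in yeast growth (OD615)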

[2] = S. cerevisiae growth inhibition in restrictive medium, OD615, pilot screen, restrictive growth control, yeast lifespan reduction project (AID 706;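 active means growth inhibition above a set limit, 3 SD over mean compound inhibition, in both replicates, cut at about 43% in these data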;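 further: modified DeaD lifespan yeast strain shifted to restrictive glucose medium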); settings: OD615, 48 h, at 10 µM, active compounds read high
In short: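 Material: modified S. cerevisiae; Medium: glucose-based CSMM-D restrictive medium; Compound dosing: one concentration, 10 µM final, 0.25% DMSO; Incubation: 48 h compound exposure at 30 °C; Measured by: OD615.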

[3] = doxorubicin toxicity protection in MRP-1 cells – H69AR cells, CellTiter-Glo, duplicate, MRP-1 activator project, pilot screen (AID 807;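 active means viability increase at or above a cutoff of the median across tested compounds plus 3 SD, cut at about 8.5% in these data, passing the limit was not always enough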;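 further: compound pretreatment 18-22 h then 72 h combined with doxorubicin; 0% = doxorubicin alone and 100% = vehicle without doxorubicin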); settings: H69AR viability with doxorubicin, CellTiter-Glo luminescence; at 10 µM; active compounds read high
[4] = viability of HCT116 without oncogenic beta-catenin – human colon tumor cells, pilot screen (AID 823); settings: HCT116 beta-catenin knockout viability, CellTiter-Glo, 60 h; at 10 µM; active compounds read low;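 further: 0% = wells killed by 20 µM Hyamine and 100% = untreated DMSO cell wells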
[5] = viability of PTEN-null HCT116 cells – cell-based, HCT116 clonal line, CellTiter-Glo, pilot screen (AID 824;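 active means viability at or below 27.92% in each of two runs, the all-compound median minus 4 SD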;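 further: 0% = 20 µM Hyamine control and 100% = vehicle cell control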); settings: HCT116 PTEN-deleted viability, 60 h, at 10 µM, active compounds read low
[6] = RAM pathway blockade in budding yeast – dse1pr::URA3 reporter, 5-FOA selection, pilot screen (AID 869;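 active means inhibition over a set limit, the all-compound mean plus 3 SD, in both replicate runs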;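 further: 0% = DMSO wells with no growth and 100% = 10 µM 1-NA-PP1 with full growth; RAM network block rescues cells from 5-FOA so hits raise OD615 growth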); settings: S. cerevisiae dse1pr::URA3 5-FOA growth, OD615, 2 d; at 10 µM; active compounds read high; strain carries analog-sensitive mutant Cbk1 kinase
[7] = RAM signaling pathway blockade in yeast – S. cerevisiae, Pdr1DBD-CYC8 efflux-inhibited sensitized strain, primary screen (AID 1298;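 active means RAM network inhibition above 8.4% in each of two replicates, 3 SD over the compound average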;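 further: 0% = DMSO untreated cells without growth and 100% = 10 µM 1-NA-PP1 full growth; higher means more yeast growth rescued from 5-FOA killing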); settings: S. cerevisiae cbk1-as DSE1-URA3 strain, 5-FOA growth OD615, 2 d; at 50 µM; active compounds read high

O=C(CSc1oc(-c2ccco2)nc1S(=O)(=O)c1ccc(Cl)cc1)NCC1CCCO1 (configuration not stated)
inactive: growth inhibition [1] 1.39% | growth inhibition [2] 2.77% | viability increase [3] -1.13% | viability [4] 96.9% | viability [5] 95.1% | inhibition [6] -0.09% | RAM network inhibition [7] 1.57%

CC(=O)Nc1cccc(N2C(=O)CC(Cc3ccccc3)C2=O)c1 (configuration not stated)
inactive: growth inhibition [1] -6.24% | growth inhibition [2] -3.32% | viability increase [3] -1.68% | viability [4] 91.5% | viability [5] 89% | inhibition [6] 0.52% | RAM network inhibition [7] 7.45%

CCOc1ccc(C2N(c3ccc(OC)cc3)C(=O)C3CCCN32)cc1OC (configuration not stated)
inactive: growth inhibition [1] -1.7% | growth inhibition [2] -0.11% | viability increase [3] -2.39% | viability [4] 98.7% | viability [5] 101% | inhibition [6] 1.57% | RAM network inhibition [7] 3%

CCc1ccc2c(c1)C(NC(C)=O)C(=O)N2CC (configuration not stated)
inactive: growth inhibition [1] -11.8% | growth inhibition [2] -3% | viability increase [3] -0.55% | viability [4] 78.5% | viability [5] 86% | inhibition [6] 0.73% | RAM network inhibition [7] 0.8%

Cc1cc(NC(=O)c2cn(C3CCCCC3)c(=O)c3c2c2ccccc2n3C)no1
inactive: growth inhibition [1] -5.84% | growth inhibition [2] 11.9% | viability increase [3] -3.21% | viability [4] 71.7% | viability [5] 71.7% | inhibition [6] 1.8% | RAM network inhibition [7] 7.54%

COc1cccc(-c2nn(C)c3sc(C(=O)NCc4ccc5c(c4)OCO5)cc23)c1
inactive: growth inhibition [1] 2.61% | growth inhibition [2] 9.31% | viability increase [3] -2.08% | viability [4] 92.6% | viability [5] 82.7% | inhibition [6] 4.3% | RAM network inhibition [7] 12.7%

CC1(C)NC(=O)N(CC(O)COc2ccc(N3C(=O)c4ccccc4C3=O)cc2)C1=O (configuration not stated)
inactive: growth inhibition [1] -3.45% | growth inhibition [2] -3.49% | viability increase [3] -1.32% | viability [4] 102% | viability [5] 96.5% | inhibition [6] 1.87% | RAM network inhibition [7] 0.17%

Cc1cc(C)nc(SCC(=O)Nc2ccc(S(=O)(=O)Nc3onc(C)c3C)cc2)n1
inactive: growth inhibition [1] -5.04% | growth inhibition [2] 14% | viability increase [3] 0.95% | viability [4] 109% | viability [5] 101% | inhibition [6] 0.88% | RAM network inhibition [7] -1.62%

CC(=O)C1C(c2ccc(O)cc2)NC(=O)NC1(O)C(F)(F)F (configuration not stated)
inactive: growth inhibition [1] -15.9% | growth inhibition [2] -25.1% | viability increase [3] -1.41% | viability [4] 102% | viability [5] 98.7% | inhibition [6] 2.78% | RAM network inhibition [7] 4.56%

O=C(Nc1nc2cc3c(cc2s1)OCO3)C1=COCCO1
inactive: growth inhibition [1] -9.14% | growth inhibition [2] -31.3% | viability increase [3] -6.84% | viability [4] 45.8% | viability [5] 41.3% | inhibition [6] 1.75% | RAM network inhibition [7] 5.3%

CCOCCCNC(=O)c1cn(C)c2ccc(S(=O)(=O)N(C)C3CCCCC3)cc2c1=O
inactive: growth inhibition [1] -5.04% | growth inhibition [2] -14.3% | viability increase [3] -4.93% | viability [4] 108% | viability [5] 101% | inhibition [6] 0.93% | RAM network inhibition [7] -0.73%

CCn1c(CNC(=O)C23CC4CC(CC(C4)C2)C3)nnc1SCC(=O)Nc1nnc(C)s1
inactive: growth inhibition [1] 2.36% | growth inhibition [2] 24.3% | viability increase [3] 0.62% | viability [4] 96.7% | viability [5] 96.9% | inhibition [6] 2.5% | RAM network inhibition [7] 2.71%

Cc1[nH]nc2c1C(c1ccccc1F)NC2=O (configuration not stated)
inactive: growth inhibition [1] -0.665% | growth inhibition [2] -2.84% | viability increase [3] -1.22% | viability [4] 106% | viability [5] 97.9% | inhibition [6] 2.04% | RAM network inhibition [7] -0.67%

Cc1ccc(-c2nc(CS(=O)(=O)CC(=O)N3CC(C)CC(C)C3)c(C)o2)cc1 (configuration not stated)
inactive: growth inhibition [1] 0.15% | growth inhibition [2] 4.4% | viability increase [3] -2.57% | viability [4] 58% | viability [5] 72.8% | inhibition [6] 1.93% | RAM network inhibition [7] 3.8%

COc1ccc(N(CC(=O)NCc2ccc3c(c2)OCO3)S(=O)(=O)c2c(C)nn(C)c2C)cc1
inactive: growth inhibition [1] -12.2% | growth inhibition [2] -3.47% | viability increase [3] -2.86% | viability [4] 101% | viability [5] 101% | inhibition [6] 0.12% | RAM network inhibition [7] 2.04%

COc1ccc(Cl)cc1Nc1cc(C)nc2nc(C)nn12
inactive: growth inhibition [1] -5.01% | growth inhibition [2] -6.77% | viability increase [3] -3.12% | viability [4] 103% | viability [5] 94.8% | inhibition [6] -0.515% | RAM network inhibition [7] 3.45%

COCCOC(=O)C1=C(C)NC(=O)NC1c1c(F)cccc1Cl (configuration not stated)
inactive: growth inhibition [1] -7.95% | growth inhibition [2] -2.18% | viability increase [3] 0% | viability [4] 106% | viability [5] 95.8% | inhibition [6] 0.515% | RAM network inhibition [7] 0.88%

COC(=O)c1ccc(C2c3c(oc4cc(C)c(C)cc4c3=O)C(=O)N2CCCN(C)C)cc1 (configuration not stated)
inactive: growth inhibition [1] -7.92% | growth inhibition [2] -7.88% | viability increase [3] -2.2% | viability [4] 93.8% | viability [5] 87.7% | inhibition [6] 0.34% | RAM network inhibition [7] 3.78%

CN(C)c1ccc(NC(=O)Cn2c(=O)n(Cc3ccccc3)c(=O)c3ccccc32)cc1
inactive: growth inhibition [1] -0.65% | growth inhibition [2] 1.48% | viability increase [3] 3% | viability [4] 83.2% | viability [5] 88.3% | inhibition [6] 0.52% | RAM network inhibition [7] 8.96%

Cc1ccccc1CSc1nnc(Cn2c(=O)sc3ccccc32)n1C
inactive: growth inhibition [1] -9.17% | growth inhibition [2] 11.4% | viability increase [3] 1.46% | viability [4] 95.6% | viability [5] 98.5% | inhibition [6] 1.81% | RAM network inhibition [7] 6.66%

CCC(CC)C(=O)Nc1ccccc1NC(C)=O
inactive: growth inhibition [1] -3.13% | growth inhibition [2] 0.295% | viability increase [3] 0.4% | viability [4] 99.8% | viability [5] 98% | inhibition [6] 0.36% | RAM network inhibition [7] 4.35%

COc1ccccc1N1CCN(C(=O)c2cc3cc(Br)ccc3oc2=O)CC1
inactive: growth inhibition [1] 2.45% | growth inhibition [2] -11.9% | viability increase [3] -0.94% | viability [4] 110% | viability [5] 94.1% | inhibition [6] 2.47% | RAM network inhibition [7] 1.96%

COc1ccc(CNc2oc(C)nc2C#N)cc1
inactive: growth inhibition [1] -0.095% | growth inhibition [2] 5.62% | viability increase [3] -1.84% | viability [4] 98.6% | viability [5] 93.1% | inhibition [6] 0.24% | RAM network inhibition [7] 6.09%

Cc1cc(NS(=O)(=O)c2ccc(NC(=O)c3cnc4scc(C)n4c3=O)cc2)nc(C)n1
inactive: growth inhibition [1] -8.46% | growth inhibition [2] -14.3% | viability increase [3] -2.16% | viability [4] 102% | viability [5] 98.5% | inhibition [6] 1.31% | RAM network inhibition [7] 4.17%

CC(=O)Nc1ccc(S(=O)(=O)NCCc2cc3c(C)ccc(C)c3[nH]c2=O)cc1
inactive: growth inhibition [1] -10.1% | growth inhibition [2] -6.53% | viability increase [3] -0.47% | viability [4] 98.2% | viability [5] 94.2% | inhibition [6] 1.82% | RAM network inhibition [7] 1.05%

CCOCCCNC(=O)c1cccs1
inactive: growth inhibition [1] -5.41% | growth inhibition [2] -4.17% | viability increase [3] -1.31% | viability [4] 91% | viability [5] 94.4% | inhibition [6] 2.22% | RAM network inhibition [7] 0.76%

CCNc1nc2c(c(=O)[nH]c(=O)n2C)n1CC(C)C
inactive: growth inhibition [1] -5.42% | growth inhibition [2] -2.34% | viability increase [3] -2.15% | viability [4] 106% | viability [5] 100% | inhibition [6] 0.05% | RAM network inhibition [7] 2.92%

Cc1ccc(C)c(C(=O)CSc2n[nH]c(C)n2)c1
inactive: growth inhibition [1] 0.045% | growth inhibition [2] 11.3% | viability increase [3] -0.91% | viability [4] 102% | viability [5] 102% | inhibition [6] 1.77% | RAM network inhibition [7] 1.5%

Cc1cc(C)n2c(SCC#N)nnc2n1
inactive: growth inhibition [1] -13.1% | growth inhibition [2] -13% | viability increase [3] 0.04% | viability [4] 103% | viability [5] 92.2% | inhibition [6] 2.84% | RAM network inhibition [7] 3.94%

CC1(C)Nc2ccccc2N(CC(=O)N2CCCCC2)C1=O
inactive: growth inhibition [1] 0.325% | growth inhibition [2] -1.38% | viability increase [3] -0.05% | viability [4] 107% | viability [5] 103% | inhibition [6] -0.16% | RAM network inhibition [7] 0.97%

CCCN(CCC)S(=O)(=O)c1cc(Br)cc2c1N(C(=O)CC)CC2
inactive: growth inhibition [1] -8.33% | growth inhibition [2] -21.3% | viability increase [3] -4.77% | viability [4] 65.9% | viability [5] 69.7% | inhibition [6] 0.885% | RAM network inhibition [7] 4.71%

CCN1CCN(C(=O)C2CCN(S(=O)(=O)c3cccc4cccnc34)CC2)CC1
inactive: growth inhibition [1] -6.23% | growth inhibition [2] 2.11% | viability increase [3] -0.43% | viability [4] 108% | viability [5] 96.3% | inhibition [6] 2.33% | RAM network inhibition [7] 0.98%

C=CCN(c1ccccc1)S(=O)(=O)c1ccc2c(c1)oc(=O)n2C
inactive: growth inhibition [1] -15.1% | growth inhibition [2] -18.7% | viability increase [3] -2.65% | viability [4] 98.7% | viability [5] 87.6% | inhibition [6] 2.14% | RAM network inhibition [7] 3.12%

COCCN1C(=O)c2oc3ccccc3c(=O)c2C1c1ccc(C(=O)OC)cc1 (configuration not stated)
inactive: growth inhibition [1] -1.7% | growth inhibition [2] 5.81% | viability increase [3] -1.14% | viability [4] 94.3% | viability [5] 89.1% | inhibition [6] 0.775% | RAM network inhibition [7] 2.37%

CC1CCCCC1NC(=O)C1CCN(C(=O)c2sccc2-n2cccc2)CC1 (configuration not stated)
inactive: growth inhibition [1] -4.95% | growth inhibition [2] -6.6% | viability increase [3] -1.22% | viability [4] 105% | viability [5] 94.8% | inhibition [6] 2.28% | RAM network inhibition [7] 4.86%

CCCC(=O)NC(C)c1nc2ccccc2n1CC (configuration not stated)
inactive: growth inhibition [1] -0.24% | growth inhibition [2] 4.37% | viability increase [3] 0.02% | viability [4] 97% | viability [5] 94.4% | inhibition [6] 0.97% | RAM network inhibition [7] 2.35%

Reference: PubChem BioAssay
